Results pooled from the literature.
Lines come from different studies, so protocols differ.
Kir1 channel protein: Kir1 channel protein (Aedes aegypti, UniProt L0EQS9)
MMP14: Matrix metalloproteinase-14 (MMP14, Homo sapiens, UniProt P50281)
BTK: Tyrosine-protein kinase BTK (BTK, Homo sapiens, UniProt Q06187)
ABHD6: Monoacylglycerol lipase ABHD6 (ABHD6, Homo sapiens, UniProt Q9BV23)
CYP2E1: Cytochrome P450 2E1 (CYP2E1, Homo sapiens, UniProt P05181)
NTSR1: Neurotensin receptor type 1 (NTSR1, Homo sapiens, UniProt P30989)

Structure (SMILES) | target | test | system | conditions | IC50 [nM]
O=[N+]([O-])c1ccc(N2CCN(S(=O)(=O)c3ccc(F)cc3)CC2)cc1NCc1ccccn1 | Kir1 channel protein | ion flux, inhibitor | – | – | 800
Cn1nc(C(=O)NCc2ccc(C(=O)O)cc2)cc1-c1ccc2[nH]c(-c3cncnc3)cc2c1 | MMP14 | enzyme activity, inhibitor | – | – | > 20000
Cc1ccc(C(=O)Nc2ccc(Oc3cc4cnn(C)c4cc3-c3cn[nH]c3)c(F)c2)c(=O)n1-c1ccc(F)cc1 | Vascular endothelial growth factor receptor 1 (FLT1, Homo sapiens, UniProt P17948) | enzyme activity, inhibitor, radiometric | – | – | 76
Cn1cc(-c2cc3cc(-c4cc(C(=O)NCc5ccc(C(=O)O)cc5)nn4C)ccc3[nH]2)cn1 | MMP14 | enzyme activity, inhibitor | – | – | > 20000
O=S(=O)(c1ccc(Cl)cc1)N1CCN(c2cccc(NCc3ccncc3)c2)CC1 | Kir1 channel protein | ion flux, inhibitor | – | – | 4000 to 9000
COc1ccc(F)cc1C(=O)NCc1ccc(-c2nn([C@@H](C)C(F)(F)F)c(N)c2C(N)=O)cc1 | BTK | phosphorylation in cells, inhibitor, western blot | – | – | 4.2
COc1ccc2c(Oc3ccc4c(C(=O)Nc5ccccc5N)cccc4c3)ccnc2c1 | BTK | enzyme activity, inhibitor | – | – | > 500
O=C1Nc2ccc(I)cc2/C1=C/c1cc(Br)c(O)c(Br)c1 | Protein-glutamine gamma-glutamyltransferase (TGM2, Homo sapiens, UniProt P21980) | enzyme activity, inhibitor | – | – | 50000
CN1CCN(c2ccc(Nc3ncc4cc(C#N)c(=O)n(C5CCCC5)c4n3)cc2)CC1 | BTK | enzyme activity, inhibitor | – | – | 421
N#CN1C[C@H](n2nc(-c3ccc(Oc4ccc(Cl)cn4)cc3)c(C(N)=O)c2N)CCC12CC2 | BTK | enzyme activity, inhibitor | – | – | 0.5 to 4
COc1ccc(F)cc1C(=O)NCc1ccc(-c2nn([C@@H](C)C(F)(F)F)c(N)c2C(N)=O)cc1 | Tyrosine-protein kinase BTK (BTK, Homo sapiens, UniProt Q06187, C481G) | phosphorylation in cells, inhibitor | – | – | 13.9
COc1cc(C[C@H]2C(=O)OC[C@@H]2Cc2ccc(OC)c(OC)c2)ccc1O | Dual 3',5'-cyclic-AMP and -GMP phosphodiesterase 11A (PDE11A, Homo sapiens, UniProt Q9HCR9) | enzyme activity, inhibitor | – | – | > 20000
O=C(Oc1nsnc1N1CCC2CCCCC2C1)N1CCCCC1 (stereo not shown) | ABHD6 | enzyme activity, inhibitor, fluorescence | – | lysate | 560
O=[N+]([O-])c1ccc(N2CCN(S(=O)(=O)c3ccc(F)cc3)CC2)cc1NCc1cccnc1 | Kir1 channel protein | ion flux, inhibitor | – | – | 470
Cn1nc(C(=O)NCc2ccc(C(=O)O)cc2)cc1-c1ccc2[nH]c(-c3cccnc3)cc2c1 | MMP14 | enzyme activity, inhibitor | – | – | > 20000
O=C(Oc1nsnc1N1CCOCC1)N1CCCCC1 | ABHD6 | enzyme activity, inhibitor, fluorescence | – | lysate | 85
CC(C)=CCCC(C)=CCn1cc(CC(P(=O)(O)O)P(=O)(O)O)nn1 | Protein farnesyltransferase (Rattus norvegicus, UniProt Q02293+Q04631) | enzyme activity, inhibitor, HPLC | – | – | 500000
COc1ccc(-c2nsc(NC(=O)[C@@H]3C[C@H]3C)c2C)cc1 | Metabotropic glutamate receptor 8 (GRM8, Homo sapiens, UniProt O00222) | calcium signal, antagonist | – | – | > 12500
Cc1cnc(-c2ccc(-c3ccc(NC(=O)Nc4c(F)cc(F)cc4F)cc3F)c3c2C(=O)NC3)[nH]1 | Mitogen-activated protein kinase kinase kinase 19 (MAP3K19, Homo sapiens, UniProt Q56UN5) | enzyme activity, inhibitor | – | – | 17.3

Structure (SMILES) | target | test | system | conditions | IC50 [nM]
Cc1cc(Cc2cc(C)cc(C(C)(C)C)c2O)c(O)c(C(C)(C)C)c1 | Sarcoplasmic/endoplasmic reticulum calcium ATPase 1 (ATP2A1, Oryctolagus cuniculus, UniProt P04191) | ATPase activity, inhibitor, absorbance | – | pH 7.3 | 3600
CC/C(=N\NC(=O)C(C)Nc1ccccc1)c1ccc(O)c(C)c1O (stereo not shown) | Ribosomal protein S6 kinase alpha-5 (RPS6KA5, Homo sapiens, UniProt O75582) | enzyme activity, inhibitor | – | – | 13.2
C=CC(=O)Nc1cc(Nc2nccc(Nc3cc(Cl)c(F)cc3C(C)(C)O)n2)c(OC)cc1N1CC[C@@H](N(C)C)C1 | CYP2E1 | enzyme activity, inhibitor | human, liver microsomes | – | > 30000
N#Cc1ccc(N2CCN(S(=O)(=O)c3ccc(F)cc3)CC2)cc1NCc1ccncc1 | Kir1 channel protein | ion current, inhibitor, patch clamp | – | – | 27.6
O=c1c(O)c(-c2ccc(O)c(O)c2)oc2cc(O)cc(O)c12 | CYP2E1 | enzyme activity, inhibitor, HPLC | – | – | 104000
N#Cc1ccc(N2CCN(S(=O)(=O)c3ccc(Cl)cc3)CC2)cc1NCc1ccncc1 | Kir1 channel protein | ion current, inhibitor, patch clamp | – | – | 39
Cc1noc(-c2cc3cc(-c4nc(C(N)=O)[nH]c4C)ccc3[nH]2)n1 | MMP14 | enzyme activity, inhibitor | – | – | > 28000
COc1cc2c(NC3CCN(C)CC3)nc(N3CCCN(C)CC3)nc2cc1OCCCN(C)C | Lysine-specific demethylase 4E (KDM4E, Homo sapiens, UniProt B2RXH2) | enzyme activity, inhibitor | – | – | > 57000
CCC1(c2ccc(C)cc2)C(=O)N(C(=O)OC(C)C)N1C(=O)OC(C)C (stereo not shown) | Prolyl endopeptidase (Mus musculus, UniProt Q9QUR6) | enzyme activity, inhibitor | – | – | 4500
Cc1noc(-c2cc3cc(-c4cc(C(=O)NCc5ccc(C(=O)O)cc5)nn4C)ccc3[nH]2)n1 | MMP14 | enzyme activity, inhibitor | – | – | > 20000
Cc1cc(O)cc(C)c1C[C@H](NC(=O)[C@@H]1CCCN1C(=O)[C@H](CCCNC(=N)N)NC(=O)[C@H](CCCNC(=N)N)N(C)C(=O)CNC(=O)[C@@H](CO)NC(=O)CNC(=O)[C@H](Cc1cn(CCNC(=O)[C@H](CC(C)C)NC(=O)[C@H](CC(C)C)NC(=O)C2OC2C(=O)O)nn1)NC(=O)CN1CCN(CC(=O)O)CCN(CC(=O)O)CCN(CC(=O)O)CC1)C(=O)N[C@H](C(=O)N[C@@H](CC(C)C)C(=O)O)C(C)(C)C (mixture of isomers) | NTSR1 | ligand displacement, radioligand | – | – | 45
O=S(=O)(c1ccc(F)cc1)N1CCN(c2cccc(NCc3ccncc3)c2)CC1 | Kir1 channel protein | ion flux, inhibitor | – | – | 4000 to 9000
Cc1cc(O)cc(C)c1C[C@H](NC(=O)[C@@H]1CCCN1C(=O)[C@H](CCCNC(=N)N)NC(=O)[C@H](CCCNC(=N)N)N(C)C(=O)[C@@H](CCC(N)=O)NC(=O)[C@@H](CCC(N)=O)NC(=O)[C@@H](CCC(N)=O)NC(=O)[C@H](Cc1cn(CCNC(=O)[C@H](CC(C)C)NC(=O)[C@H](CC(C)C)NC(=O)C2OC2C(=O)O)nn1)NC(=O)CN1CCN(CC(=O)O)CCN(CC(=O)O)CCN(CC(=O)O)CC1)C(=O)N[C@H](C(=O)N[C@@H](CC(C)C)C(=O)O)C(C)(C)C (mixture of isomers) | NTSR1 | ligand displacement, radioligand | – | – | 92
O=[N+]([O-])c1ccc(N2CCN(S(=O)(=O)c3ccccc3)CC2)cc1NCc1cccnc1 | Kir1 channel protein | ion flux, inhibitor | – | – | 550
Cc1noc(-c2cc3cc(-c4nc(C(=O)NCc5ccncc5)[nH]c4C)ccc3[nH]2)n1 | MMP14 | enzyme activity, inhibitor | – | – | > 20000
CC[C@H](C)[C@H](NC(C)=O)C(=O)N[C@@H](CCC(=O)O)C(=O)N[C@H](C(=O)N[C@H](C=O)CC(=O)O)[C@@H](C)O | Caspase-4 (Casp4, Mus musculus, UniProt P70343) | enzyme activity, inhibitor | – | – | 86
O=[N+]([O-])c1ccc(N2CCN(S(=O)(=O)c3ccc(F)cc3)CC2)cc1NCc1ccncc1 | Kir1 channel protein | ion flux, inhibitor | – | – | 390
NC(=O)c1cccc(-c2cccc(OC(=O)NC3CCCCC3)c2)c1 | Arylacetamide deacetylase (Homo sapiens, UniProt P22760) | enzyme activity, inhibitor | – | – | 190
